Reference: ChEMBL document CHEMBL1157652, “Chemical biology studies on norrisolide” (Bioorg Med Chem, 2010)
Active and inactive are the calls of the source. No cut-off for these calls is given here.

Assays:
[1] = tested on: NRK; test: Golgi-disturbing activity in golgi apparatus of rat NRK cells assessed as partial golgi vesiculation after 60 mins by Hoechst 3342 staining-based immunofluorescence microscopy; type: functional, cell-based
How it was run: (§1)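 NRK cells grown in alpha MEM with 10% FCS, 2 mM glutamine and 25 mM Hepes pH 7.4 on coated coverslips. Compound at 30 µM working concentration (DMSO vehicle control) for 60 min at 37 °C. Cells then immunostained for mannosidase II with Alexa 594 secondary and Hoechst for nuclei, and scored by fluorescence microscopy at 60×.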

[2] = tested on: NRK; test: Golgi-disturbing activity in golgi apparatus of rat NRK cells assessed as reversible golgi fragmentation after 60 mins by Hoechst 3342 staining-based immunofluorescence microscopy; type: functional, cell-based
How it was run: (§2)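 After 1 h compound exposure (30 µM, 37 °C), NRK cells were either fixed directly or washed four times with PBS and kept in fresh complete medium at 37 °C (90 min per methods) before mannosidase II/Hoechst immunofluorescence to judge recovery of Golgi structure.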

[3] = tested on: NRK; test: Golgi-disturbing activity in golgi apparatus of rat NRK cells assessed as golgi fragmentation measured after 60 mins following drug washout by Hoechst 3342 staining-based immunofluorescence microscopy; type: functional, cell-based
[4] = tested on: NRK; test: Golgi-disturbing activity in golgi apparatus of rat NRK cells assessed as golgi vesiculation after 60 mins by Hoechst 3342 staining-based immunofluorescence microscopy; type: functional, cell-based; how it was run: as §1
[5] = tested on: NRK; test: Golgi-disturbing activity in golgi apparatus of rat NRK cells assessed as fusion of golgi membrane fusion with endoplasmic reticulum at 7 uM after 60 mins by Hoechst 3342 staining-based immunofluorescence microscopy; type: functional, cell-based
How it was run: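 Agent applied for 60 min at 37 °C, with a DMSO control. Golgi read by immunofluorescence: rabbit mannosidase II primary, Alexa Fluor 594 secondary, Hoechst DNA stain, 60× fluorescence microscopy.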

[6] = tested on: NRK; test: Golgi-disturbing activity in golgi apparatus of rat NRK cells assessed as golgi fragmentation after 60 mins by Hoechst 3342 staining-based immunofluorescence microscopy in presence of PKD inhibitor H89; type: functional, cell-based
How it was run: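 NRK cells were pretreated with H-89 (20 µM) for 30 min, then incubated with compound for 1 h at 37 °C. Golgi was read by mannosidase II immunofluorescence with Hoechst counterstain.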

[7] = tested on: NRK; test: Golgi-disturbing activity in golgi apparatus of rat NRK cells assessed as complete golgi vesiculation without fusion with endoplasmic reticulum at 30 uM after 60 mins by Hoechst 3342 staining-based immunofluorescence microscopy; type: functional, cell-based; how it was run: as §1
[8] = tested on: NRK; test: Golgi-disturbing activity in golgi apparatus of rat NRK cells assessed as irreversible golgi fragmentation after 60 mins by Hoechst 3342 staining-based immunofluorescence microscopy; type: functional, cell-based; how it was run: as §2
[9] = tested on: NRK; test: Golgi-disturbing activity in golgi apparatus of rat NRK cells assessed as golgi fragmentation after 60 mins by Hoechst 3342 staining-based immunofluorescence microscopy; type: functional; how it was run: as §1
[10] = tested on: NRK; test: Golgi-disturbing activity in golgi apparatus of rat NRK cells assessed as microtubule depolymerization-associated golgi fragmentation after 60 mins by Hoechst 3342 staining-based immunofluorescence microscopy
[11] = tested on: NRK; test: Golgi-disturbing activity in golgi apparatus of rat NRK cells assessed as transport of GFP-fused VSV G protein from endoplasmic reticulum to golgi after 60 mins by protein transport assay; type: functional, cell-based
How it was run: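 NRK cells were transfected with tsO45 VSV-G-GFP using FuGene 6 and held at 40 °C for 20 h to arrest VSV-G in the ER. They were treated with compound (30 µM working) or DMSO for 1 h, then moved to 20 °C for 2 h with cycloheximide. VSV-G entry into the Golgi was judged by fluorescence microscopy against the Golgi marker.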

[12] = tested on: NRK; test: Golgi-disturbing activity in golgi apparatus of rat NRK cells assessed as enhancement of nocodazole-induced golgi fragmentation after 60 mins by Hoechst 3342 staining-based immunofluorescence microscopy; type: functional, cell-based
How it was run: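 NRK cells were pretreated with nocodazole (30 µM) for 60 min, then given compound for a further 60 min. Golgi was visualized by mannosidase II immunofluorescence with Hoechst nuclear stain.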

[13] = tested on: NRK; test: Golgi-disturbing activity in golgi apparatus of rat NRK cells assessed as transport of GFP-fused VSV G protein from fragmented golgi to plasma membrane after 60 mins by protein transport assay; type: functional, cell-based
How it was run: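 After transfection with tsO45 VSV-G-GFP, NRK cells were held at 40 °C for 20 h, then at 20 °C for 2 h with cycloheximide to hold VSV-G in the Golgi. Cells were then incubated with compound (30 µM working) or DMSO and shifted to 32 °C for 1 h. Arrival at the plasma membrane was imaged by fluorescence microscopy.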

[14] = tested on: NRK; test: Golgi-disturbing activity in golgi apparatus of rat NRK cells assessed as microtubule depolymerization-associated golgi fragmentation at 30 uM after 60 mins by Hoechst 3342 staining-based immunofluorescence microscopy; type: functional, cell-based; how it was run: as §1
[15] = Drug localization in golgi apparatus of rat NRK cells after 10 mins by immunofluorescence microscopy; type: ADME, cell-based
How it was run: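 Live NRK cells incubated with fluorescent probe for 10 min and imaged for Golgi-like perinuclear staining. For colocalization, cells were mildly fixed (2% formaldehyde, 90 s), immunostained for mannosidase II, then given probe at 25 μM for 30 min before mounting. Coumarin read at excitation 370 nm, emission 460 nm.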

[16] = tested on: NRK; test: Golgi-disturbing activity in golgi apparatus of rat NRK cells assessed as reversible golgi vesiculation after 60 mins by Hoechst 3342 staining-based immunofluorescence microscopy; type: functional, cell-based; how it was run: as §2

Structure (SMILES) | Activity [1] | Activity [2] | Activity [3] | also measured
C=C([C@H]1[C@H]2CC(=O)O[C@H]2O[C@@H]1C(C)=O)[C@H]1CC[C@H]2C(C)(C)CCC[C@]12C | Active | Active | – | –
CC(=O)O[C@H]1O[C@@H]2OC(=O)C[C@@H]2[C@H]1OCc1ccccc1 | inactive | inactive | inactive | –
COc1ccc(C(=O)O[C@H]2CC[C@H]3C(C)(C)CCC[C@]23C)c(OC)c1 | – | Active | – | Activity [4]: Active
CC(=O)[C@H]1O[C@@H]2OC(=O)C[C@@H]2[C@H]1OCc1ccccc1 | inactive | inactive | inactive | –
C[C@H]1CCC/C=C/[C@@H]2C[C@H](O)C[C@H]2[C@H](O)/C=C/C(=O)O1 | – | – | – | Activity [5]: Active
C=C1CCC[C@H]2[C@](C)(CC3=C(O)C(=O)C=C(OC)C3=O)[C@@H](C)CC[C@]12C | – | – | – | Activity [6]: inactive; Activity [7]: Active; Activity [8]: Active; Activity [9]: Active
C=C([C@H]1[C@H]2CC(=O)O[C@H]2O[C@@H]1C(C)=O)C(C)(C)C | inactive | inactive | inactive | –
C=C([C@@H]1[C@@H](OC(C)=O)O[C@@H]2OC(=O)C[C@@H]21)[C@H]1CC[C@H]2C(C)(C)CCC[C@]12C | – | – | – | Activity [6]: Active; Activity [10]: Active; Activity [11]: inactive; Activity [12]: Active; Activity [13]: Active
COC(=O)Nc1nc2cc(C(=O)c3cccs3)ccc2[nH]1 | – | – | – | Activity [14]: Active
C=C([C@@H]1[C@@H](OC(C)=O)O[C@@H]2OC(=O)C[C@@H]21)C(C)(C)C | inactive | inactive | inactive | –
CC1(C)CCC[C@]2(C)[C@@H](OC(=O)c3ccc(OCC4CC4)cc3OCC3CC3)CC[C@@H]12 | – | – | Active | Activity [4]: Active
C=C([C@H]1[C@H]2CC(=O)O[C@H]2O[C@@H]1CO)[C@H]1CC[C@H]2C(C)(C)CCC[C@]12C | Active | Active | – | –
C=C([C@H]1[C@H]2CC(=O)O[C@H]2O[C@@H]1COC(=O)Cc1cc(=O)oc2cc(N(C)C)ccc12)[C@H]1CC[C@H]2C(C)(C)CCC[C@]12C | – | – | – | Drug uptake [15]: Active; Activity [9]: Active
CN(C)c1ccc2c(CC(=O)NCC#Cc3cc(C(=O)O[C@H]4CC[C@H]5C(C)(C)CCC[C@]45C)c(OCC4CC4)cc3OCC3CC3)cc(=O)oc2c1 | – | – | – | Drug uptake [15]: Active; Activity [4]: Active; Activity [16]: Active
